Test results taken from ChEMBL document CHEMBL1146852, “Synthesis and pharmacological characterization of novel fluorescent histamine H2-receptor ligands derived from aminopotentidine” (Bioorg Med Chem Lett, 2006).
pEC50: −log10 of the molar value.

Key:
Format in all cases: functional
[1] = Antagonist activity at guinea pig H2R-Gsalpha fusion protein expressed in sf9 cells by GTPase assay; conditions: Cavia porcellus
Outline: (§1)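 Inhibition of histamine-stimulated high-affinity GTP hydrolysis in Sf9 membranes expressing hH2R-Gsα or gpH2R-Gsα fusion proteins. KB came from non-linear curve fitting. Means SD of three experiments.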

[2] = Ratio of antagonist activity at human H2R-Gsalpha fusion protein to guinea pig H2R-Gsalpha fusion protein expressed in sf9 cells
[3] = Antagonist activity at human H2R-Gsalpha fusion protein expressed in sf9 cells by GTPase assay; outline: as §1
[4] = target: Histamine H1 receptor (Homo sapiens) (UniProt P35367); experiment: Antagonist activity at human recombinant H1R expressed in sf9 cells assessed as inhibition of histamine-stimulated GTP hydrolysis
Sequence of Histamine H1 receptor (Homo sapiens) (P35367 whole entry): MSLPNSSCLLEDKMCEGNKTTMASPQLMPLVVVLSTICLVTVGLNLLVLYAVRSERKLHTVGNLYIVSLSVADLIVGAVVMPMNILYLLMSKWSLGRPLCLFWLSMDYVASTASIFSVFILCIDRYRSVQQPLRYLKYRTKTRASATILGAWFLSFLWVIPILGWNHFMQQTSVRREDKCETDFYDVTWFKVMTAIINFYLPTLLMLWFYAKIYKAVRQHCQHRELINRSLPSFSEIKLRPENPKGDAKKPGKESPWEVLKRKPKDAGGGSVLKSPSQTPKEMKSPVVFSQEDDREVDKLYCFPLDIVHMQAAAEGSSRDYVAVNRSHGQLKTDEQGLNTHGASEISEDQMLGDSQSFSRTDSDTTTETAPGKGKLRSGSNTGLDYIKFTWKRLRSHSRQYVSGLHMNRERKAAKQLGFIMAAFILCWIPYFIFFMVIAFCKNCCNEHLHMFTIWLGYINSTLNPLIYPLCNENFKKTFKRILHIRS

Histamine H2 receptor [5] = target: T1, Histamine H2 receptor (Homo sapiens, UniProt P25021); experiment: Binding affinity to human H2R expressed in sf9 cells by adenylyl cyclase assay
T1 sequence (P25021 whole entry): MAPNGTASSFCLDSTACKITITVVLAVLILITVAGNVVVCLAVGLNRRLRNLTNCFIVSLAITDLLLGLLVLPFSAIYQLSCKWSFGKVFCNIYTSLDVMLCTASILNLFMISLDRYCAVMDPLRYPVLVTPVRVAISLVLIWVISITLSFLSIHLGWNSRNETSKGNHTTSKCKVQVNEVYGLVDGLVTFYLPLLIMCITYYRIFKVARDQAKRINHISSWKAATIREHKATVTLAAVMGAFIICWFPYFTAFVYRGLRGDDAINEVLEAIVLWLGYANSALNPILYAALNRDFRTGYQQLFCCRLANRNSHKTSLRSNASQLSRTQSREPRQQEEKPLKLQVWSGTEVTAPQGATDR

[6] = target: Histamine H2 receptor (Cavia porcellus) (UniProt P47747); experiment: Binding affinity to guinea pig H2R expressed in sf9 cells by adenylyl cyclase assay
Sequence of Histamine H2 receptor (Cavia porcellus) (P47747 whole entry): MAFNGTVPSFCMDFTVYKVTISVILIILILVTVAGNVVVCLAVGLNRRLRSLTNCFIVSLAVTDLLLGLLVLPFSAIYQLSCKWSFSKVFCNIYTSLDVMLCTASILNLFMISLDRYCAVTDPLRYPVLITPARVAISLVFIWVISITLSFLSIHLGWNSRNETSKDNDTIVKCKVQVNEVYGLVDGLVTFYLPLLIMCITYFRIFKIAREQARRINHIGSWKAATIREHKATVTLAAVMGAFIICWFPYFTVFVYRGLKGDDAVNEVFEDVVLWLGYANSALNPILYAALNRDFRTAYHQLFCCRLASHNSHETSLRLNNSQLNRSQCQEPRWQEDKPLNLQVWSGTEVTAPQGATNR

Histamine H2 receptor [7] = target: T1, Histamine H2 receptor; experiment: Agonist activity at human H2R relative to histamine
Outline: (§2)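 GTPase activity in Sf9 insect cell membranes expressing hH2R-GsαS or gpH2R-GsαS fusion proteins. Curves were fitted by non-linear regression. Means SD of three experiments.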

[8] = target: Histamine H2 receptor (Cavia porcellus) (UniProt P47747); experiment: Agonist activity at guinea pig H2R relative to histamine; outline: as §2
Histamine H2 receptor [9] = target: T1, Histamine H2 receptor; experiment: Agonist activity at human H2R; outline: as §2
Histamine H2 receptor [10] = target: Histamine H2 receptor (Cavia porcellus, UniProt P47747); experiment: Agonist activity at guinea pig H2R; outline: as §2
Sequence of Histamine H2 receptor (Cavia porcellus, UniProt P47747) (P47747 whole entry): as above

SMILES	Kb [4] [µM]	Kb (Histamine H2 receptor [5]) [µM]	Kb [6] [µM]	Activity (Histamine H2 receptor [5]; filed as partial agonist)	Activity ([6]; filed as partial agonist)	Efficacy (Histamine H2 receptor [7]) [%]	Efficacy [8] [%]	pEC50 (Histamine H2 receptor [9])	pEC50 (Histamine H2 receptor [10])	Kb [1] [µM]	Ratio [2]	Kb [3] [µM]
NCCCOc1cccc(CN2CCCCC2)c1	> 30	–	–	–	–	–	–	–	–	6.8	2.2	15
N#CN/C(=N\CCCCCCN)NCCCOc1cccc(CN2CCCCC2)c1	> 30	2.5	0.033	–	–	–	–	–	–	0.075	24	1.8
O=C(CCCCCNC(=O)COc1ccc(/C=C/C2=[N+]3C(=Cc4ccc(-c5ccc[nH]5)n4[B-]3(F)F)C=C2)cc1)NCCCOc1cccc(CN2CCCCC2)c1	> 30	–	–	–	–	–	–	–	–	0.15	4.27	0.64
CC1(C)C(=CC=CC=CC2=[N+](CCCCS(=O)(=O)[O-])c3ccccc3C2(C)C)N(CCCCCC(=O)NCCN=C(NC#N)NCCCOc2cccc(CN3CCCCC3)c2)c2ccccc21	–	–	–	–	–	–	–	6.80	7.05	–	–	–
N#CN/C(=N\CCNC(=O)c1ccc(N)cc1)NCCCOc1cccc(CN2CCCCC2)c1.O=C(O)C(=O)O [AMINOPOTENTIDINE OXALATE]	–	–	–	–	–	–	–	–	–	0.28	0.79	0.22

The next lines start with results.

Kb [4] [µM]	Kb (Histamine H2 receptor [5]) [µM]	Kb [6] [µM]	Activity (Histamine H2 receptor [5]; filed as partial agonist)	Activity ([6]; filed as partial agonist)	Efficacy (Histamine H2 receptor [7]) [%]	Efficacy [8] [%]	pEC50 (Histamine H2 receptor [9])	pEC50 (Histamine H2 receptor [10])	SMILES	Kb [1] [µM]	Ratio [2]	Kb [3] [µM]
> 30	–	–	–	–	–	–	–	–	N#CN/C(=N\CCN)NCCCOc1cccc(CN2CCCCC2)c1	2.3	4.04	9.3
> 30	–	–	–	–	–	–	–	–	N#CN/C(=N\CCCCCCNC(=O)CCCCCNC(=O)COc1ccc(/C=C/C2=[N+]3C(=Cc4ccc(-c5ccc[nH]5)n4[B-]3(F)F)C=C2)cc1)NCCCOc1cccc(CN2CCCCC2)c1	0.19	1.37	0.26
> 30	–	–	Partial agonist	Partial agonist	58	65	–	–	CC1(C)C(/C=C/C=C/C=C2/N(CCCCCC(=O)NCC/N=C(\NC#N)NCCCOc3cccc(CN4CCCCC4)c3)c3ccccc3C2(C)C)=[N+](CCCCS(=O)(=O)[O-])c2ccccc21	0.058	0.81	0.047
